Experimental data from ChEMBL document CHEMBL1127856, “Synthesis and structure-activity studies on acidic amino acids and related diacids as NMDA receptor ligands” (J Med Chem, 1994).
Blank lines part the entries; values can stand above or below the compound they belong to.

Tests used:
[1] = molecular target: T1, Glutamate receptor ionotropic, AMPA (Rattus norvegicus, UniProt P19490+P19491+P19492+P19493); experiment: Tested in vitro for the concentration required to inhibit [3H]AMPA radioligand at EAA receptor sites in rat cortical membranes; assay type: cell membranes
In short: (§1)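 Radioligand displacement ([3H]AMPA or [3H]CPP) in rat cortical membranes prepared by the Ransom and Stec method.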

[2] = organism: Rattus norvegicus; experiment: Effective concentration in vitro as electropharmacological activity in the rat cortical wedge preparation; assay type: functional
In short: (§2)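 Rat brain wedges (500 μm) containing cerebral cortex and corpus callosum, separated by a grease gap. The cortex side is perfused with Mg2+-free oxygenated Krebs buffer containing the compounds, and the callosum side with Mg2+- and Ca2+-free Krebs. DC potentials are recorded via Ag/AgCl electrodes. Agonists for antagonism: NMDA 10 μM, AMPA 5 μM, kainic acid 10 μM. Dose–response curves come from single experiments, each repeated at least twice.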

[3] = molecular target: Glutamate NMDA receptor; experiment: Stimulation of [3H]-MK-801 binding to EAA receptor sites in rat cortical membranes
[4] = molecular target: Glutamate NMDA receptor; experiment: Tested in vitro for the concentration required to inhibit [3H]CPP radioligand at EAA receptor sites in rat cortical membranes; assay type: cell membranes; in short: as §1
[5] = molecular target: Glutamate receptor ionotropic, NMDA 2C (Rattus norvegicus) (UniProt Q00961); experiment: pKa was determined; assay type: functional
[6] = molecular target: T1, Glutamate receptor ionotropic, AMPA; experiment: Tested in vitro for the concentration required to inhibit [3H]AMPA radioligand at AMPA receptor sites in rat cortical membranes; assay type: cell membranes
[7] = molecular target: Glutamate receptor ionotropic, AMPA (Rattus norvegicus) (UniProt P19491+P19492+P19493+P19490); experiment: Inhibition of [3H]AMPA radioligand at EAA receptor sites in rat cortical membranes at 100 uM concentration; assay type: cell membranes; conditions: Membrane; in short: as §1
[8] = molecular target: Glutamate NMDA receptor (Rattus norvegicus) (UniProt P35439+Q00959+Q00960+Q00961+Q62645+Q8VHN2+Q9R1M7); experiment: Inhibition of [3H]CPP radioligand at EAA receptor sites in rat cortical membranes at 100 uM concentration; assay type: cell membranes; conditions: Membrane; in short: as §1
[9] = organism: Rattus norvegicus; experiment: Effective concentration in vitro as electropharmacological activity in the rat cortical wedge preparation; antagonist; assay type: functional; in short: as §2

Glutamate receptor ionotropic, NMDA 2C (Rattus norvegicus), sequence (Q00961 20-1237 limits assumed): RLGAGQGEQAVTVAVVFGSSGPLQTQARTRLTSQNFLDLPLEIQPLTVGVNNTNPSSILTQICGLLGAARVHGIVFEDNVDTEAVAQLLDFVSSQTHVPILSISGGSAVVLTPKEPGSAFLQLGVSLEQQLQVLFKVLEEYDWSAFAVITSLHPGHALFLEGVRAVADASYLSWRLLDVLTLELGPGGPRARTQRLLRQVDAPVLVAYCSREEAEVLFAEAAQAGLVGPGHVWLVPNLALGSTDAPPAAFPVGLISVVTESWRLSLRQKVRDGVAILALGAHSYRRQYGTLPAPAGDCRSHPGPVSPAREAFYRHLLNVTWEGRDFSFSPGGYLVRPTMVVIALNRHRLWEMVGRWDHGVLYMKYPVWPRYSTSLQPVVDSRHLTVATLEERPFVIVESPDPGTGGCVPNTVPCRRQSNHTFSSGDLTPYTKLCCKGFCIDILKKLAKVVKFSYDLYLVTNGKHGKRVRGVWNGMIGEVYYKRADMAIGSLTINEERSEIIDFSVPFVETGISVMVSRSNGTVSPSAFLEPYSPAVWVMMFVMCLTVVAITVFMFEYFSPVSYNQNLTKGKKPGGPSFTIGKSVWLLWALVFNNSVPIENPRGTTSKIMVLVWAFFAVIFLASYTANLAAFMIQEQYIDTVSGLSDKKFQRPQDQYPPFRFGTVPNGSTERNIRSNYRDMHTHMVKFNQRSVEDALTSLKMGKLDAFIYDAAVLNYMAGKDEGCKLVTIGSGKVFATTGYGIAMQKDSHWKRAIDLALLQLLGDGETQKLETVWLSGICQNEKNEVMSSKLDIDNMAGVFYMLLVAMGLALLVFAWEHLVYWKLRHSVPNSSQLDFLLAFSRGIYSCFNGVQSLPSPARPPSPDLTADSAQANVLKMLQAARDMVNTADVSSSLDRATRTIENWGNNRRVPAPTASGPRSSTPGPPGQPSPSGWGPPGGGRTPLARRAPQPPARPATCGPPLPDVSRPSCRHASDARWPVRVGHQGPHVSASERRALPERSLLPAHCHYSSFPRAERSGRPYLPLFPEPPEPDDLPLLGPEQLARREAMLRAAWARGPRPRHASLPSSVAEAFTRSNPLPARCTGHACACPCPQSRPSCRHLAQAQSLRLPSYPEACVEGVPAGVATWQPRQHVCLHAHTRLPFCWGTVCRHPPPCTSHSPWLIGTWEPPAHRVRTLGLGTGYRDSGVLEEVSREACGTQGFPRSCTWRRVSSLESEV

Compound: CC(C)(C)c1onc(O)c1CC(N)C(=O)O (configuration not stated)
- IC50 [4]: > 100 µM
- EC50 [2]: 48 µM
- EC50 [3]: > 100 µM

Compound: NC(Cc1c(O)noc1CBr)C(=O)O (configuration not stated)
- IC50 [6]: 0.03 µM
- EC50 [2]: 13 µM
- EC50 [3]: > 100 µM

Compound: NC(C(=O)O)c1c(O)noc1CO (configuration not stated)
- IC50 [1]: > 100 µM
- EC50 [2]: 8 µM
- EC50 [3]: 5 µM

Compound: CC(C)(C)c1onc(O)c1C(N)C(=O)O (configuration not stated)
- IC50 [1]: > 100 µM
- inhibition [7]: 8%
- inhibition [8]: 25%
- IC50 [4]: > 100 µM
- EC50 [9]: Antagonist
- EC50 [3]: > 100 µM

Compound: CNC(C(=O)O)c1c(C)o[nH]c1=O (configuration not stated)
- IC50 [1]: > 100 µM
- IC50 [4]: 18.3 µM
- EC50 [2]: 70 µM
- EC50 [3]: 50 µM

Continued, values first:

- IC50 [1]: > 100 µM
- EC50 [2]: 4.3 µM
- EC50 [3]: 0.45 µM
Compound: Cc1o[nH]c(=O)c1C(N)C(=O)O (configuration not stated)

- IC50 [1]: > 100 µM
- IC50 [4]: > 100 µM
- EC50 [2]: 2500 µM
- EC50 [3]: > 100 µM
Compound: NC1(C(=O)O)CCCCc2onc(O)c21 (configuration not stated)

- IC50 [1]: > 100 µM
- IC50 [4]: > 100 µM
- EC50 [2]: > 5000 µM
- EC50 [3]: > 100 µM
Compound: CSC(C(=O)O)c1c(O)noc1C (configuration not stated)

- IC50 [1]: > 100 µM
- pKa [5]: < 2
- IC50 [4]: > 100 µM
- EC50 [2]: 1500 µM
Compound: O=C(O)c1cccnc1C(=O)O [QUINOLINIC ACID]

- IC50 [1]: > 100 µM
- IC50 [4]: > 100 µM
- EC50 [2]: > 5000 µM
- EC50 [3]: > 100 µM
Compound: COC(C(=O)O)c1c(O)noc1C (configuration not stated)

- IC50 [1]: 0.4 µM
- IC50 [4]: > 100 µM
- EC50 [2]: 110 µM
- EC50 [3]: > 100 µM
Compound: NC(Cc1c(O)noc1CO)C(=O)O (configuration not stated)
